Measured values: ChEMBL document CHEMBL4304758, “Development of Peptide-Based Sirtuin Defatty-Acylase Inhibitors Identified by the Fluorescence Probe, SFP3, That Can Efficiently Measure Defatty-Acylase Activity of Sirtuin” (J Med Chem, 2019)
Residues, ends and D or L forms follow the SMILES beside them. *: point of attachment. Phenylacetyl(4-E-phenylazo) = O=C(Cc1ccc(/N=N/c2ccccc2)cc1)*; X5 = CCN(CC)c1ccc(/N=N/c2ccc(CC(=O)*)cc2)cc1; X3 = CN(C)c1ccc(/N=N/c2ccc(CCC(=O)*)cc2)cc1; X4 = CN(C)c1ccc(/N=N/c2ccc(CC(=O)*)cc2)cc1; X2 = CN(C)c1ccc(/N=N/c2ccc(C(=O)*)cc2)cc1; X1 = O=C(Cc1ccc(/N=N/c2ccc(O)cc2)cc1)*

Experiments:
[1] = biological target: T1, NAD-dependent protein deacetylase sirtuin-1 (Homo sapiens, UniProt Q96EB6); test: Inhibition of recombinant human C-terminal His6-tagged SIRT1 (Met1 to Ser747 residues) defatty-acylase activity expressed in Escherichia coli using SFP3 as substrate measured at 5 mins interval for 60 mins in presence of NAD+ by fluorescence assay
T1 sequence (Q96EB6 whole entry): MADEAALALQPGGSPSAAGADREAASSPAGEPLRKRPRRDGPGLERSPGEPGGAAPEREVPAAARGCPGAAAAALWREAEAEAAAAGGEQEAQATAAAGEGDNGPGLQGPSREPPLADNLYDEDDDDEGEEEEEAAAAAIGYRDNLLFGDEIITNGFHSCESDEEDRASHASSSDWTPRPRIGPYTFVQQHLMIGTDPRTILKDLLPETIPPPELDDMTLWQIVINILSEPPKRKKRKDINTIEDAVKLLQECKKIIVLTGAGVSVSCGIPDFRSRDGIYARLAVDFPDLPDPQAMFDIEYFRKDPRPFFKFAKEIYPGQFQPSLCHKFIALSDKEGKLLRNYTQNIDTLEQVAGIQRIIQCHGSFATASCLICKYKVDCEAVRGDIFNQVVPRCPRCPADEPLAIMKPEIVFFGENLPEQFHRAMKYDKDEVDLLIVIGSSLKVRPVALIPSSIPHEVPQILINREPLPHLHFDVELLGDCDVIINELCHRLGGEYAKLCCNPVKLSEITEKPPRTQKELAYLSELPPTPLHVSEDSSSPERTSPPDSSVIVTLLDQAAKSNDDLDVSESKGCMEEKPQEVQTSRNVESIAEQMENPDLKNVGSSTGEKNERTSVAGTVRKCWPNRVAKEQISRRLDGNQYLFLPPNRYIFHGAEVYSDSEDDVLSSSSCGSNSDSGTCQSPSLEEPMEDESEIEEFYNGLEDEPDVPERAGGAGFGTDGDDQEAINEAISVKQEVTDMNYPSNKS

[2] = biological target: T1, NAD-dependent protein deacetylase sirtuin-1; test: Inhibition of recombinant human C-terminal His6-tagged SIRT1 (Met1 to Ser747 residues) demyristoylase activity expressed in Escherichia coli using p53(Myr)-AMC as substrate measured after 3 hrs in presence of NAD+ and trypsin by fluorescence assay
How it was run: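 SIRT1 at 14 nM final with 50 μM p53(Myr)-AMC and 500 μM NAD⁺ in Tris-HCl pH 8.0/NaCl/DTT/Triton buffer, 0.5% DMSO, 3 h at room temperature. Trypsin (100 nM final) plus nicotinamide (1 mM final) then added. Fluorescence Ex 355/Em 460 nm read every 5 min for 20 min at 37 °C. n = 3.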

[3] = biological target: T2, NAD-dependent protein deacetylase sirtuin-2 (Homo sapiens, UniProt Q8IXJ6); test: Inhibition of recombinant human SIRT2 defatty-acylase activity using SFP3 as substrate measured at 5 mins interval for 60 mins in presence of NAD+ by fluorescence assay
T2 sequence (Q8IXJ6 whole entry): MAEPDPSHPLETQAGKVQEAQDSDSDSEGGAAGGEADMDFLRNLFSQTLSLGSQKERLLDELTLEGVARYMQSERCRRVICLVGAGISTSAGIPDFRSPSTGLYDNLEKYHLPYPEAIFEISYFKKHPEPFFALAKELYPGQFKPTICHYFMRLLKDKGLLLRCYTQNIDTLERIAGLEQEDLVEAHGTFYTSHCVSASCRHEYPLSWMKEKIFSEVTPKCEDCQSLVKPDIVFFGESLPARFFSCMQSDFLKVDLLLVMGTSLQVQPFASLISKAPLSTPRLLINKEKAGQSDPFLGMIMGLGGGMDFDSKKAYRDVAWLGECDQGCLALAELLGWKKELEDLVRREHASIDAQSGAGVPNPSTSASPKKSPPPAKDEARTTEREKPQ

[4] = biological target: T2, NAD-dependent protein deacetylase sirtuin-2; test: Inhibition of recombinant human SIRT2 deacylation activity using Fluor de Lys Sirt2 as substrate measured at 5 mins interval for 30 mins in presence of NAD+ by fluorescence assay
[5] = biological target: T2, NAD-dependent protein deacetylase sirtuin-2; test: Inhibition of recombinant human SIRT2 demyristoylase activity using p53(Myr)-AMC as substrate measured after 3 hrs in presence of NAD+ and trypsin by fluorescence assay
[6] = biological target: T3, NAD-dependent protein deacetylase sirtuin-3, mitochondrial (Homo sapiens, UniProt Q9NTG7); test: Inhibition of recombinant human SIRT3 (118 to 399 residues) defatty-acylase activity expressed in Escherichia coli using SFP3 as substrate measured at 5 mins interval for 60 mins in presence of NAD+ by fluorescence assay
T3 sequence (Q9NTG7 whole entry): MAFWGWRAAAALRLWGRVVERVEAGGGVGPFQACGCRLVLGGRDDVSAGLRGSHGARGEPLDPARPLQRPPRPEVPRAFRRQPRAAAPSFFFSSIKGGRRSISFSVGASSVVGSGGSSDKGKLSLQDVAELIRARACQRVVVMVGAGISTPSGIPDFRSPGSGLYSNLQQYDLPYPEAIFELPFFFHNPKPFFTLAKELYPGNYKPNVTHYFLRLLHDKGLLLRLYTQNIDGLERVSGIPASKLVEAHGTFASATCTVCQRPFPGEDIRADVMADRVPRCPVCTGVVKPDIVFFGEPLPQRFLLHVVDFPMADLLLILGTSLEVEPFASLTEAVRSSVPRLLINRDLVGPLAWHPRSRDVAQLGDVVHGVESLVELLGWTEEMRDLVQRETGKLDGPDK

[7] = biological target: T3, NAD-dependent protein deacetylase sirtuin-3, mitochondrial; test: Inhibition of recombinant human SIRT3 (118 to 399 residues) demyristoylase activity expressed in Escherichia coli using p53(Myr)-AMC as substrate measured after 3 hrs in presence of NAD+ and trypsin by fluorescence assay
[8] = biological target: T2, NAD-dependent protein deacetylase sirtuin-2; test: Drug metabolism assessed as recombinant human SIRT2-mediated deacylation by measuring dabcyl formation at 20 uM measured up to 4 hrs in presence of NAD+ by HPLC analysis; type: ADME
How it was run: (§1)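 Compound at 20 μM final (0.2% DMSO) with 350 nM SIRT2 and 500 μM NAD⁺ at 37 °C in buffer I: 50 mM Tris-HCl pH 8.0, 150 mM NaCl, 1 mM DTT, 0.05% Triton X-100. Aliquots taken at 0 and 4 h. Reversed-phase HPLC, TFA water/acetonitrile gradient. Detection at 510, 350 or 254 nm depending on compound.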

[9] = biological target: T2, NAD-dependent protein deacetylase sirtuin-2; test: Drug metabolism assessed as recombinant human SIRT2-mediated deacylation by measuring dabcyl-PH formation at 20 uM measured up to 4 hrs in presence of NAD+ by HPLC analysis; type: ADME; how it was run: as §1
SIRT2 = test: Stability of the compound in SIRT assay buffer assessed as parent compound remaining at 20 uM measured after 4 hrs in presence of recombinant human SIRT2 and NAD+ by HPLC analysis; type: physicochemical; settings: read-out: Stability; how it was run: as §1

Cc1cc(C)nc(SCC(=O)Nc2ncc(Cc3cccc4ccccc34)s2)n1
IC50 [1]: > 10000 nM
IC50 [2]: > 10000 nM

CCCCCCCCCCCCCC(=O)NCCCC[C@H](NC(=O)OCc1ccccc1)C(=O)Nc1ccccc1
IC50 [3]: > 2000 nM
IC50 [4]: > 1000 nM

C[C@H](NC(=O)[C@H](CCCCNC(=O)Cc1ccc(/N=N/c2ccc(O)cc2)cc1)NC(=O)OCc1ccccc1)C(N)=O
IC50 [3]: > 2000 nM
IC50 [4]: 190 nM

C[C@H](NC(=O)[C@H](CCCCNC(=O)Cc1ccc(/N=N/c2ccc(OCCc3ccccc3)cc2)cc1)NC(=O)OCc1ccccc1)C(N)=O
IC50 [3]: > 2000 nM
IC50 [5]: > 2000 nM
IC50 [4]: 400 nM
IC50 [1]: > 2000 nM
IC50 [6]: > 2000 nM

C[C@H](NC(=O)[C@H](CCCCNC(=O)Cc1ccc(/N=N/c2ccc(OCc3ccccc3)cc2)cc1)NC(=O)OCc1ccccc1)C(N)=O
IC50 [3]: > 2000 nM
IC50 [4]: 190 nM

CC[C@H](C)[C@H](NC(C)=O)C(=O)N[C@@H](CCCCNC(=O)Cc1ccc(/N=N/c2ccccc2)cc1)C(=O)N[C@@H](CCCNC(=N)N)C(N)=O
IC50 [3]: 63 nM
IC50 [5]: 250 nM
IC50 [4]: 110 nM
IC50 [1]: 270 nM
IC50 [2]: 84 nM

CC[C@H](C)[C@H](NC(=O)[C@H](CCCNC(=N)N)NC(C)=O)C(=O)N[C@@H](CCCCNC(=O)Cc1ccc(/N=N/c2ccccc2)cc1)C(=O)N[C@@H](CCCNC(=N)N)C(=O)N[C@@H](Cc1ccc(O)cc1)C(N)=O (Ac-RIK(Phenylacetyl(4-E-phenylazo))RY-NH2)
IC50 [3]: 19 nM
IC50 [5]: 51 nM
IC50 [4]: 180 nM
IC50 [1]: 48 nM
IC50 [6]: 77 nM
IC50 [2]: 71 nM
IC50 [7]: 340 nM

CC[C@H](C)[C@H](NC(=O)[C@H](CCCNC(=N)N)NC(C)=O)C(=O)N[C@@H](CCCCNC(=O)Cc1ccc(/N=N/c2ccc(O)cc2)cc1)C(=O)N[C@@H](CCCNC(=N)N)C(=O)N[C@@H](Cc1ccc(O)cc1)C(N)=O (Ac-RIK(X1)RY-NH2)
IC50 [3]: 19 nM
IC50 [5]: 44 nM
IC50 [4]: 110 nM
IC50 [1]: 120 nM
IC50 [6]: 55 nM
IC50 [2]: 50 nM
IC50 [7]: 190 nM

CC[C@H](C)[C@H](NC(=O)[C@H](CCCNC(=N)N)NC(C)=O)C(=O)N[C@@H](CCCCNC(=O)c1ccc(/N=N/c2ccc(N(C)C)cc2)cc1)C(=O)N[C@@H](CCCNC(=N)N)C(=O)N[C@@H](Cc1ccc(O)cc1)C(N)=O (Ac-RIK(X2)RY-NH2)
IC50 [3]: 430 nM
Drug metabolism [8]: Metabolite_Detected
IC50 [5]: 1600 nM
IC50 [4]: 1600 nM
IC50 [1]: > 2000 nM
IC50 [6]: 770 nM

CC[C@H](C)[C@H](NC(=O)[C@H](CCCNC(=N)N)NC(C)=O)C(=O)N[C@@H](CCCCNC(=O)CCc1ccc(/N=N/c2ccc(N(C)C)cc2)cc1)C(=O)N[C@@H](CCCNC(=N)N)C(=O)N[C@@H](Cc1ccc(O)cc1)C(N)=O (Ac-RIK(X3)RY-NH2)
IC50 [3]: 300 nM
Drug metabolism [9]: Metabolite_Detected
IC50 [5]: > 2000 nM
IC50 [4]: 1100 nM
IC50 [1]: 1700 nM
IC50 [6]: 1500 nM

CC[C@H](C)[C@H](NC(=O)[C@H](CCCNC(=N)N)NC(C)=O)C(=O)N[C@@H](CCCCNC(=O)Cc1ccc(/N=N/c2ccc(N(C)C)cc2)cc1)C(=O)N[C@@H](CCCNC(=N)N)C(=O)N[C@@H](Cc1ccc(O)cc1)C(N)=O (Ac-RIK(X4)RY-NH2)
IC50 [3]: 36 nM
remaining at 4 h, 20 µM (SIRT2): > 99%
IC50 [5]: 130 nM
IC50 [4]: 170 nM
IC50 [1]: 400 nM
IC50 [6]: 110 nM
IC50 [2]: 98 nM
IC50 [7]: 330 nM

CC[C@H](C)[C@H](NC(=O)[C@H](CCCNC(=N)N)NC(C)=O)C(=O)N[C@@H](CCCCNC(=O)Cc1ccc(/N=N/c2ccc(N(CC)CC)cc2)cc1)C(=O)N[C@@H](CCCNC(=N)N)C(=O)N[C@@H](Cc1ccc(O)cc1)C(N)=O (Ac-RIK(X5)RY-NH2)
IC50 [3]: 68 nM
IC50 [5]: 190 nM
IC50 [4]: 260 nM
IC50 [1]: 1100 nM
IC50 [6]: 180 nM
IC50 [2]: 140 nM
IC50 [7]: 480 nM

CC[C@H](C)[C@H](NC(=O)[C@@H](NC(=O)[C@H](CCCCNC(=O)Cc1ccc(/N=N/c2ccccc2)cc1)NC(=O)[C@H](CC(=O)O)NC(=O)[C@H](CO)NC(C)=O)[C@@H](C)O)C(N)=O (Ac-SDK(Phenylacetyl(4-E-phenylazo))TI-NH2)
IC50 [3]: 1500 nM
IC50 [5]: > 2000 nM
IC50 [4]: 580 nM
IC50 [1]: > 2000 nM
IC50 [6]: > 2000 nM

CC[C@H](C)[C@H](NC(=O)[C@@H](NC(=O)[C@H](CCCCNC(=O)c1ccc(/N=N/c2ccc(N(C)C)cc2)cc1)NC(=O)[C@H](CC(=O)O)NC(=O)[C@H](CO)NC(C)=O)[C@@H](C)O)C(N)=O (Ac-SDK(X2)TI-NH2)
IC50 [3]: > 2000 nM
IC50 [5]: > 2000 nM
IC50 [4]: 1200 nM
IC50 [1]: > 2000 nM
IC50 [6]: > 2000 nM

CC[C@H](C)[C@H](NC(=O)[C@H](CCCCNC(=O)Cc1ccc(/N=N/c2ccccc2)cc1)NC(=O)[C@@H](NC(C)=O)C(C)C)C(=O)N[C@@H](CCCCN)C(=O)N[C@@H](CCCCN)C(N)=O (Ac-VK(Phenylacetyl(4-E-phenylazo))IKK-NH2)
IC50 [3]: 120 nM
IC50 [5]: 520 nM
IC50 [4]: 120 nM
IC50 [1]: 1400 nM
IC50 [2]: 430 nM
